Assay results published in ChEMBL document CHEMBL2086325, “Suppression of autoimmune arthritis by Celastrus-derived Celastrol through modulation of pro-inflammatory chemokines” (Bioorg Med Chem, 2012).
Calls of active or inactive are those of the source. No cut-off for these calls is given here.

What was measured:
Rattus norvegicus [1] = species on record: Rattus norvegicus; assay: Antiarthritic effect in IL-1beta-stimulatedspleen adherent cells isolated from Lewis rat adjuvant-induced arthritis model assessed as reduction in IL6 production pre-incubated with compound for 30 mins before stimulation with IL-1beta for 48 hrs by multiplex assay; type: functional, tissue-based; conditions: Spleen
Rattus norvegicus [2] = assay: (§1) Antiarthritic effect in Lewis rat adjuvant-induced arthritis model lymph node cells restimulated with sonicated Mtb post isolation assessed as reduction in MCP1 production at 200 ug, ip starting from arthritis onset and continued uninterrupted until study end by cytokine multiplex assay; type: functional, organism-based
Method in brief: (§2)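 Male Lewis rats were immunized s.c. with heat-killed Mtb H37Ra (1.5 mg/rat) in mineral oil. From arthritis onset they received 200 μg/rat i.p. daily (DMSO stock diluted in PBS); controls got 1.2% DMSO in PBS. On d 18, draining lymph node or synovial-infiltrating cells were cultured at 1.5 × 10^6/well in 2% FBS medium ± sonicated Mtb (10 μg/ml) for 24 h. Supernatants were analysed by multiplex.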

Rattus norvegicus [3] = assay: Increase in CCR1 expression in Lewis rat adjuvant-induced arthritis model spleen adherent cells restimulated with sonicated Mtb post isolation at 200 ug, ip starting from arthritis onset and continued uninterrupted until study end by qPCR relative baseline expression; type: functional, organism-based
Method in brief: (§3)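 From onset of Mtb-induced arthritis, rats received 200 μg/rat i.p. daily or vehicle. Spleen adherent cells harvested on d 18 (1.5–2.0 × 10^6 cells/well) were cultured in medium or with sonicated Mtb (10 μg/ml) for 24 h. Receptor mRNA was quantified by qPCR after TRIzol RNA isolation and cDNA synthesis, normalized to HGPRT and reported as relative message.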

Rattus norvegicus [4] = assay: Antiarthritic effect in Lewis rat adjuvant-induced arthritis model serum assessed as reduction in GRO/KC production at 200 ug, ip starting from arthritis onset and continued uninterrupted until study end by cytokine multiplex assay; type: functional, organism-based
Method in brief: (§4)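 Arthritic Lewis rats (Mtb 1.5 mg s.c. in mineral oil) were given 200 μg/rat i.p. daily from onset until the day before harvest; controls received DMSO/PBS vehicle. On d 18, blood was taken by cardiac puncture after euthanasia and serum stored at −80 °C. Serum pooled from 4 rats was assayed in triplicate by multiplex.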

Rattus norvegicus [5] = assay: Antiarthritic effect in Lewis rat adjuvant-induced arthritis model spleen adherent cells restimulated with sonicated Mtb post isolation assessed as reduction in CCR5 expression at 200 ug, ip starting from arthritis onset and continued uninterrupted until study end by qPCR; type: functional, organism-based; method in brief: as §3
Rattus norvegicus [6] = assay: Antiarthritic effect in Lewis rat adjuvant-induced arthritis model lymph node cells restimulated with sonicated Mtb post isolation assessed as reduction in RANTES production at 200 ug, ip starting from arthritis onset and continued uninterrupted until study end by cytokine multiplex assay; type: functional, organism-based; method in brief: as §2
Rattus norvegicus [7] = assay: as §1, with “synovial infiltrating” for “lymph node”, “MIP-1alpha” for “MCP1”; type: functional, organism-based; method in brief: as §2
Rattus norvegicus [8] = assay: Antiarthritic effect in Lewis rat adjuvant-induced arthritis model synovial infiltrating cells restimulated with sonicated Mtb post isolation assessed as reduction in IL6 production at 200 ug, ip starting from arthritis onset and continued uninterrupted until study end by cytokine multiplex assay; type: functional, organism-based; method in brief: as §2
Rattus norvegicus [9] = assay: Antiarthritic effect in Lewis rat adjuvant-induced arthritis model lymph node cells restimulated with sonicated Mtb post isolation assessed as reduction in GRO/KC production at 200 ug, ip starting from arthritis onset and continued uninterrupted until study end by cytokine multiplex assay; type: functional, organism-based; method in brief: as §2
Rattus norvegicus [10] = species on record: Rattus norvegicus; assay: Increase in CCR1 expression in sonicated Mtb-stimulated spleen adherent cells isolated from Lewis rat adjuvant-induced arthritis model pre-incubated with compound before stimulation with sonicated Mtb for 24 hrs by qPCR; type: functional, tissue-based
Method in brief: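 Spleen adherent cells (1.5–2.0 × 10^6 cells/well) came from an untreated arthritic Lewis rat. They were restimulated 24 h with sonicated Mtb (10 μg/ml) with or without compound at 0.1 and 0.3 μM. CCR1 mRNA was measured by qPCR, normalized to HPRT and expressed as relative message.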

Rattus norvegicus [11] = species on record: Rattus norvegicus; assay: Antiarthritic effect in IL-1beta-stimulatedspleen adherent cells isolated from Lewis rat adjuvant-induced arthritis model assessed as reduction in MIP-1alpha production pre-incubated with compound for 30 mins before stimulation with IL-1beta for 48 hrs by multiplex assay; type: functional, tissue-based; conditions: Spleen
Rattus norvegicus [12] = assay: Antiarthritic effect in Lewis rat adjuvant-induced arthritis model spleen adherent cells restimulated with sonicated Mtb post isolation assessed as reduction in CXCR2 expression at 200 ug, ip starting from arthritis onset and continued uninterrupted until study end by qPCR; type: functional, organism-based; method in brief: as §3
Rattus norvegicus [13] = species on record: Rattus norvegicus; assay: Antiarthritic effect in IL-1beta-stimulatedspleen adherent cells isolated from Lewis rat adjuvant-induced arthritis model assessed as reduction in MCP1 production pre-incubated with compound for 30 mins before stimulation with IL-1beta for 48 hrs by multiplex assay; type: functional, tissue-based; conditions: Spleen
Rattus norvegicus [14] = assay: Antiarthritic effect in Lewis rat adjuvant-induced arthritis model spleen adherent cells restimulated with sonicated Mtb post isolation assessed as reduction in CXCR1 expression at 200 ug, ip starting from arthritis onset and continued uninterrupted until study end by qPCR analysis; type: functional, organism-based; method in brief: as §3
Rattus norvegicus [15] = assay: Antiarthritic effect in Lewis rat adjuvant-induced arthritis model spleen adherent cells restimulated with sonicated Mtb post isolation assessed as reduction in CCR3 expression at 200 ug, ip starting from arthritis onset and continued uninterrupted until study end by qPCR; type: functional, organism-based; method in brief: as §3
Rattus norvegicus [16] = assay: Antiarthritic effect in Lewis rat adjuvant-induced arthritis model serum assessed as reduction in RANTES production at 200 ug, ip starting from arthritis onset and continued uninterrupted until study end by cytokine multiplex assay; type: functional, organism-based; method in brief: as §4
Rattus norvegicus [17] = assay: Antiarthritic effect in Lewis rat adjuvant-induced arthritis model spleen adherent cells restimulated with sonicated Mtb post isolation assessed as reduction in CXCR4 expression at 200 ug, ip starting from arthritis onset and continued uninterrupted until study end by qPCR; type: functional, organism-based; method in brief: as §3
Rattus norvegicus [18] = assay: Antiarthritic effect in Lewis rat adjuvant-induced arthritis model synovial infiltrating cells restimulated with sonicated Mtb post isolation assessed as reduction in RANTES production at 200 ug, ip starting from arthritis onset and continued uninterrupted until study end by cytokine multiplex assay; type: functional, organism-based; method in brief: as §2
Rattus norvegicus [19] = assay: Antiarthritic effect in Lewis rat adjuvant-induced arthritis model serum assessed as reduction in IL6 production at 200 ug, ip starting from arthritis onset and continued uninterrupted until study end by cytokine multiplex assay; type: functional, organism-based; method in brief: as §4
Rattus norvegicus [20] = assay: Antiarthritic effect in Lewis rat adjuvant-induced arthritis model serum assessed as reduction in IL-1beta production at 200 ug, ip starting from arthritis onset and continued uninterrupted until study end by cytokine multiplex assay; type: functional, organism-based; method in brief: as §4
Rattus norvegicus [21] = assay: Antiarthritic effect in Lewis rat adjuvant-induced arthritis model spleen adherent cells restimulated with sonicated Mtb post isolation assessed as reduction in CCR2 expression at 200 ug, ip starting from arthritis onset and continued uninterrupted until study end by qPCR; type: functional, organism-based; method in brief: as §3
Rattus norvegicus [22] = species on record: Rattus norvegicus; assay: Antiarthritic effect in IL-1beta-stimulatedspleen adherent cells isolated from Lewis rat adjuvant-induced arthritis model assessed as reduction in RANTES production pre-incubated with compound for 30 mins before stimulation with IL-1beta for 48 hrs by multiplex assay; type: functional, tissue-based; conditions: Spleen
Rattus norvegicus [23] = species on record: Rattus norvegicus; assay: Antiarthritic effect in sonicated Mtb-stimulated spleen adherent cells isolated from Lewis rat adjuvant-induced arthritis model assessed as reduction in GRO/KC production pre-incubated with compound for 30 mins before stimulation with sonicated-Mtb for 48 hrs by multiplex assay; type: functional, tissue-based
Rattus norvegicus [24] = species on record: Rattus norvegicus; assay: Antiarthritic effect in sonicated Mtb-stimulated spleen adherent cells isolated from Lewis rat adjuvant-induced arthritis model assessed as reduction in IL6 production pre-incubated with compound for 30 mins before stimulation with sonicated-Mtb for 48 hrs by multiplex assay; type: functional, tissue-based

In the case of CC1=C(O)C(=O)C=C2C1=CC=C1[C@@]2(C)CC[C@@]2(C)[C@@H]3C[C@](C)(C(=O)O)CC[C@]3(C)CC[C@]12C [CELASTROL], the Activity (Rattus norvegicus [1]) is reported as “Dose-dependent effect”, the Activity (Rattus norvegicus [2]) is reported as “inactive” and the Activity (Rattus norvegicus [3]) is reported as “Active”. For the same molecule, the Activity (Rattus norvegicus [4]) was “Active”, the Activity (Rattus norvegicus [5]) was “Active” and the Activity (Rattus norvegicus [6]) was “inactive”. The Activity (Rattus norvegicus [7]) was “inactive”, the Activity (Rattus norvegicus [8]) was “inactive” and the Activity (Rattus norvegicus [9]) was “inactive”. For the same molecule, the Activity (Rattus norvegicus [10]) was “Dose-dependent effect”, the Activity (Rattus norvegicus [11]) was “Dose-dependent effect” and the Activity (Rattus norvegicus [12]) was “Active”. The Activity (Rattus norvegicus [13]) was “Dose-dependent effect”, the Activity (Rattus norvegicus [14]) was “Active” and the Activity (Rattus norvegicus [15]) was “Active”. The Activity (Rattus norvegicus [16]) was “Active”, the Activity (Rattus norvegicus [17]) was “Active” and the Activity (Rattus norvegicus [18]) was “inactive”. The Activity (Rattus norvegicus [19]) was “inactive”, the Activity (Rattus norvegicus [20]) was “Active” and the Activity (Rattus norvegicus [21]) was “Active”. For the same molecule, the Activity (Rattus norvegicus [22]) was “Dose-dependent effect”, the Activity (Rattus norvegicus [23]) was “Dose-dependent effect” and the Activity (Rattus norvegicus [24]) was “Dose-dependent effect”.
